Source: ChEMBL document CHEMBL3046416, “Differential susceptibility to glyphosate among the Conyza weed species in Spain” (J Agric Food Chem, 2010)

How the values were obtained:
Erigeron canadensis [1] = assay: Drug absorption in Conyza canadensis (horseweed) assessed as translocation in rest of plant at […] measured after 96 hr by liquid scintillation spectrometry; type: ADME, organism-based; conditions: in vivo
How it was run: (§1)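 Glyphosate-susceptible plants were grown in pots in a growth chamber (28/18 °C, 16 h photoperiod). They were treated with commercial glyphosate spiked with [14C]glyphosate (0.417 kBq μL-1; 1 g ai L-1, i.e. 200 g ai ha-1 in 200 L). Plants were harvested 96 h after treatment. Unabsorbed label was rinsed from the treated leaf with water-acetone (1:1). Plants were split into treated leaf, rest of shoot and root, and the rinsate was counted by liquid scintillation.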

Conyza sumatrensis [2] = assay: Drug absorption in Conyza sumatrensis (tall fleabane) assessed as translocation in rest of plant at […] measured after 96 hr by liquid scintillation spectrometry; type: ADME, organism-based; conditions: in vivo; how it was run: as §1
Leaf [3] = assay: Drug absorption in Conyza canadensis (horseweed) assessed as translocation in treated leaf at […] measured after 96 hr by liquid scintillation spectrometry; type: ADME; conditions: erigeron canadensis, other; how it was run: as §1
Leaf [4] = assay: Drug absorption in Conyza bonariensis (hairy fleabane) assessed as translocation in treated leaf at […] measured after 96 hr by liquid scintillation spectrometry; type: ADME; conditions: other; how it was run: as §1
Leaf [5] = assay: Drug absorption in Conyza sumatrensis (tall fleabane) assessed as translocation in treated leaf at […] measured after 96 hr by liquid scintillation spectrometry; type: ADME; conditions: topical_or_ocular; how it was run: as §1
[6] = Ratio of ED50 for hairy fleabane Conyza canadensis to ED50 for tall fleabane Conyza sumatrensis; type: functional
[7] = Ratio of ED50 for hairy fleabane Conyza bonariensis to ED50 for tall fleabane Conyza sumatrensis; type: functional
Conyza bonariensis [8] = assay: Herbicidal activity against Conyza bonariensis (hairy fleabane) at bolting stage (BBHC32) assessed as growth inhibition measured after 21 days; type: functional
How it was run: (§2)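 Glyphosate-susceptible plants were grown in a growth chamber (28/18 °C day/night, 16 h photoperiod, 80% RH). Commercial glyphosate was sprayed from 50 cm in a laboratory spray chamber at rosette (BBCH 14-15), or, for C. bonariensis only, also at bolting (BBCH 32) or flowering (BBCH 55). Shoot fresh weight was taken 21 d later as % of untreated. Five replications of three plants each. ED50 came from a log-logistic regression of pooled data.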

Conyza bonariensis [9] = assay: Herbicidal activity against Conyza bonariensis (hairy fleabane) at flowering stage (BBHC55) assessed as growth inhibition measured after 21 days; type: functional; how it was run: as §2
Erigeron canadensis [10] = assay: Herbicidal activity against Conyza canadensis (horseweed) at rosette stage (BBHC14 to 15) assessed as growth inhibition measured after 21 days; type: functional; how it was run: as §2
Conyza bonariensis [11] = assay: Herbicidal activity against Conyza bonariensis (hairy fleabane) at rosette stage (BBHC14 to 15) assessed as growth inhibition measured after 21 days; type: functional; how it was run: as §2
Conyza sumatrensis [12] = assay: Herbicidal activity against Conyza sumatrensis ( tall fleabane) at rosette stage (BBHC14 to 15) assessed as growth inhibition measured after 21 days; type: functional; how it was run: as §2
Root [13] = assay: Drug absorption in Conyza canadensis (horseweed) assessed as translocation in root at […] measured after 96 hr by liquid scintillation spectrometry; type: ADME; conditions: erigeron canadensis; how it was run: as §1
Root [14] = assay: Drug absorption in Conyza bonariensis (hairy fleabane) assessed as translocation in root at […] measured after 96 hr by liquid scintillation spectrometry; type: ADME; how it was run: as §1
Root [15] = assay: Drug absorption in Conyza sumatrensis (tall fleabane) assessed as translocation in root at […] measured after 96 hr by liquid scintillation spectrometry; type: ADME; how it was run: as §1
Conyza bonariensis [16] = assay: Drug absorption in Conyza bonariensis (hairy fleabane) assessed as translocation in rest of plant at […] measured after 96 hr by liquid scintillation spectrometry; type: ADME, organism-based; conditions: in vivo; how it was run: as §1

SMILES: O=C(O)CNCP(=O)(O)O [GLYPHOSATE]
- Drug transport (Erigeron canadensis [1]): 4%
- Drug transport (Conyza sumatrensis [2]): 5.9%
- Drug transport (Leaf [3]): 93%
- Drug transport (Leaf [4]): 85.2%
- Drug transport (Leaf [5]): 82.4%
- Ratio ED50 [6]: 12
- Ratio ED50 [7]: 5.4
- ED50 (Conyza bonariensis [8]): 86.6 gAi/ha
- ED50 (Conyza bonariensis [9]): 117.5 gAi/ha
- ED50 (Erigeron canadensis [10]): 34.9 gAi/ha
- ED50 (Conyza bonariensis [11]): 15.7 gAi/ha
- ED50 (Conyza sumatrensis [12]): 2.9 gAi/ha
- Drug transport (Root [13]): 2.8%
- Drug transport (Root [14]): 8.3%
- Drug transport (Root [15]): 11.6%
- Drug transport (Conyza bonariensis [16]): 6.4%
